Key:
Type in all cases: ADME, cell-based
OATP1B1 = target: T1, OATP1B1 (Homo sapiens, UniProt Q9Y6L6); assay: Drug uptake by human hepatic OATP1B1 transporter expressed in HEK293 cells at 10 uM relative to wild type HEK293 cells; conditions: HEK293 cells expressing OATP1B1, read-out: FC
T1 sequence (Q9Y6L6 whole entry): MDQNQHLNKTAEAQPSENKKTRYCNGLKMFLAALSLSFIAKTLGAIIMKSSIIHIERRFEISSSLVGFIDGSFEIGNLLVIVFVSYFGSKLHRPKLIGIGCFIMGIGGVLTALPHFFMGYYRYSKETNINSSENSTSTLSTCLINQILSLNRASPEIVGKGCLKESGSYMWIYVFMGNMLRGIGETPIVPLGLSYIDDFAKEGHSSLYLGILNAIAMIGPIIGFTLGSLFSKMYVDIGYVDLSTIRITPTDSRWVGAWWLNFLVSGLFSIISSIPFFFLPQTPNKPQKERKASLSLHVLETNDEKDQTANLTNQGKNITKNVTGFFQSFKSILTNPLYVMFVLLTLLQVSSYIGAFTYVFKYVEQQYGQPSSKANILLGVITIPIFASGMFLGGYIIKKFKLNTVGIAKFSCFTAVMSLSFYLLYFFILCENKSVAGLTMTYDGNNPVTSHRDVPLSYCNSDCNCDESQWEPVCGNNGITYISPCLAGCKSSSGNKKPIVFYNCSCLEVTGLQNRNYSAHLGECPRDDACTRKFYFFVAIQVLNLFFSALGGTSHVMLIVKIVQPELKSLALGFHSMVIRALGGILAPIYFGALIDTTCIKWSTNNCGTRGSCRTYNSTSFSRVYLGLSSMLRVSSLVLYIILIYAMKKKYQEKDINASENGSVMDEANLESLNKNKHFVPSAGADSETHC
Summary of the method: (§1)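 Individual hepatic OATP transporters were over-expressed in CHO or HEK293 cells: rat rOatp1a1, rOatp1a4 and rOatp1b2, and human hOATP1B1, hOATP1B3 and hOATP2B1. Substrate uptake is expressed as fold difference relative to the wild-type parental line. Rosuvastatin/pravastatin served as positive control and midazolam as negative control in each assay.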

OATP2B1 = target: T2, OATP2B1 (Homo sapiens, UniProt O94956); assay: Drug uptake by human hepatic OATP2B1 transporter expressed in HEK293 cells at 10 uM relative to wild-type HEK293 cells; conditions: HEK293 cells expressing OATP2B1, read-out: FC; summary of the method: as §1
T2 sequence (O94956 whole entry): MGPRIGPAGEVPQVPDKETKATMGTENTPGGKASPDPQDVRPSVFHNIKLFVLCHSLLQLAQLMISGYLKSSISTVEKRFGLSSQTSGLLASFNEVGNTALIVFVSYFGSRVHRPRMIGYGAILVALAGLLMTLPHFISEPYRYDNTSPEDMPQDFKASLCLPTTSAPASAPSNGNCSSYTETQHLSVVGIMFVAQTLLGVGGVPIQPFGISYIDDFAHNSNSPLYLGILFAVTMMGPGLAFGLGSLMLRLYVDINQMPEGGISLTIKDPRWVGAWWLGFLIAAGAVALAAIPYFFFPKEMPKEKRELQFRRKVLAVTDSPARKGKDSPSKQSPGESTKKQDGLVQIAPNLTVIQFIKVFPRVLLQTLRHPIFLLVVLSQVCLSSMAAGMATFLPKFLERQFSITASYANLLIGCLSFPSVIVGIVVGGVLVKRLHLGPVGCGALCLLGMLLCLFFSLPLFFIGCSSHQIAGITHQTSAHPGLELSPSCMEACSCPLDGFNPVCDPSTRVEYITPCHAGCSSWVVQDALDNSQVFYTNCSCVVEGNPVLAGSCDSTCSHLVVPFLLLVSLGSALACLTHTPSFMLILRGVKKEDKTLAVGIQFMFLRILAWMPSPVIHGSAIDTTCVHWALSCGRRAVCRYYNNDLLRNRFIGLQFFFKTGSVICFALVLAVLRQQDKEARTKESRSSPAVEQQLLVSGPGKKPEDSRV

Hepatocyte = assay: Drug uptake in sandwich-cultured rat hepatocytes assessed per mg of protein at 1 uM in presence of rifamycin SV
Summary of the method: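 Rat or human hepatocytes were cultured in sandwich configuration with a Matrigel overlay and compound uptake was measured. Active uptake was assessed by inhibition with the pan-OATP inhibitor rifamycin SV. Rosuvastatin/pravastatin served as positive control and midazolam as negative control.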

OATP1A4 = target: T3, OATP1A4 (Rattus norvegicus, UniProt O35913); assay: Drug uptake by rat hepatic OATP1A4 transporters expressed in CHO cells at 1 uM relative to wild type CHO cells; conditions: CHO cells expressing rat OATP1A4, read-out: FC; summary of the method: as §1
T3 sequence (O35913 whole entry): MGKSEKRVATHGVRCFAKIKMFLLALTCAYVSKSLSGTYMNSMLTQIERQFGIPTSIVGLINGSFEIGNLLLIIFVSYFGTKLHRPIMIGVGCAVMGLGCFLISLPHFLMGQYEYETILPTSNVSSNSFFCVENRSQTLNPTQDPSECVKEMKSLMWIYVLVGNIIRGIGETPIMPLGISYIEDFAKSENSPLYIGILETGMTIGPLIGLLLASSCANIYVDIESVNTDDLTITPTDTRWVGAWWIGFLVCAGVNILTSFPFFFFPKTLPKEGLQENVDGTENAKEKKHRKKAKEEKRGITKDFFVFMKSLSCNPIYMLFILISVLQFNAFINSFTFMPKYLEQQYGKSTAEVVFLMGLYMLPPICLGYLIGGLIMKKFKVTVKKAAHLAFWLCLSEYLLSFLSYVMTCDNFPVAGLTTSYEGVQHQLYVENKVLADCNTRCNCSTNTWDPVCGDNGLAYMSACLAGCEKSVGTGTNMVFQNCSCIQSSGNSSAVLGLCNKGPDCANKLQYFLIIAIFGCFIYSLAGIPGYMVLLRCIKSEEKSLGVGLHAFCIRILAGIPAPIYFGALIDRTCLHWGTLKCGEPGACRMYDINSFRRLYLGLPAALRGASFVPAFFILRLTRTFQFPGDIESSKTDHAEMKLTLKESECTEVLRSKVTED

Structure (SMILES)	uptake ratio at 10 µM (OATP1B1)	uptake ratio at 10 µM (OATP2B1)	Drug uptake (Hepatocyte)	uptake ratio at 1 µM (OATP1A4)
O=C([O-])C[C@H](O)C[C@H](O)CCn1c(-c2ccc(F)cc2)nc(C(=O)NCc2cccc(F)c2)c1C1CC1.[Na+]	84.9	6.8	100%	4.4
Cc1ccc(CNC(=O)c2nn(-c3ccc(F)cc3)c(CC[C@@H](O)C[C@@H](O)CC(=O)O)c2C(C)C)cc1	18.4	1.4	98%	2.7
Cc1ncc2n1-c1ccc(Cl)cc1C(c1ccccc1F)=NC2 [MIDAZOLAM]	0.9	0.7		0.93
CC[C@H](C)C(=O)O[C@H]1C[C@H](O)C=C2C=C[C@H](C)[C@H](CC[C@@H](O)C[C@@H](O)CC(=O)O)[C@H]21 [PRAVASTATIN]	223			1.5
CC(C)c1nc(N(C)S(C)(=O)=O)nc(-c2ccc(F)cc2)c1/C=C/[C@@H](O)C[C@@H](O)CC(=O)O [ROSUVASTATIN]	69.6	6.6	97%	8.6
